# Results gathered from unrelated publications.
# Effect on: enzyme activity
# Mode: inhibitor
# rep main protease: Replicase polyprotein 1ab, main protease (rep, Severe acute respiratory syndrome coronavirus 2, UniProt P0DTD1)
# rep papain-like protease: Replicase polyprotein 1ab, papain-like protease (rep, Severe acute respiratory syndrome coronavirus 2, UniProt P0DTD1)
SMILES,target,test,conditions,inhibition
COc1cc([C@H]2OC[C@H]3[C@@H]2CO[C@H]3c2ccc(OC)c(OC)c2)ccc1O,rep main protease,,100 µM,11.4%
Clc1nc2ccccc2cc1/C=N\c1ccc(-c2nc3ccccc3[nH]2)cc1,rep papain-like protease,,100 µM,25.3%
O=C(NC[C@H](NC(=O)c1cncc2ccccc12)c1ccc2ccccc2c1)c1cnc[nH]1,rep main protease,,5 µM,18.9%
Cc1cccc(NC2CS(=O)(=O)CC2O)c1 (centres unmarked),rep main protease,,20 µM,7.43%
Cc1cc(O)c2c(=O)c3c(O)cc(O)c4c5c(O)cc(O)c6c(=O)c7c(O)cc(C)c8c1c2c(c34)c(c78)c65,rep main protease,,20 µM,31.5%
C=C[C@@H]1C[C@]1(NC(=O)[C@@H]1C[C@@H]2CN1C(=O)[C@H](C(C)(C)C)NC(=O)O[C@@H]1C[C@H]1CCCCCc1nc3ccc(OC)cc3nc1O2)C(=O)NS(=O)(=O)C1CC1.O,rep main protease,,20 µM,1.19%
CCN(CC)C(=S)SSC(=S)N(CC)CC,rep main protease,fluorescence,"10 µM, pH 7.2",100%
CCC(=O)Oc1cccc2c1C(=O)C=CC2=O,rep main protease,,0.1 µM,35%
CC(=O)Nc1ccc(C2NN=C(c3ccc(C(F)(F)F)cn3)N2)cc1 (centres unmarked),rep main protease,,20 µM,4.63%
COCOc1cc(C)cc2c1C(=O)C=CC2=O,rep main protease,,10 µM,79.6%
O=C(Oc1cc([N+](=O)[O-])ccc1F)c1cccc2[nH]ccc12,rep main protease,fluorescence,"10 µM, pH 7.2",2%
CCOC(=O)COc1cc(C)cc2c1C(=O)C=CC2=O,rep main protease,,10 µM,97.5%
CC(C(=O)NC[C@H](NC(=O)c1[nH]nc2nc[nH]c(=O)c12)c1ccc2ccccc2c1)=C1CCC1,rep main protease,,5 µM,15.1%
C[C@@H]1O[C@@H](O[C@@H]2[C@@H](O)[C@H](OCCc3ccc(O)c(O)c3)O[C@H](CO)[C@H]2OC(=O)/C=C/c2ccc(O)c(O)c2)[C@H](O)[C@H](O)[C@H]1O,rep papain-like protease,,50 µM,15.6%
N#CC(c1ccc2c(c1)OCO2)N(Cc1ccccc1)C(=O)c1sc2ccccc2c1Cl (centres unmarked),rep main protease,,20 µM,8.09%
O=c1cc(-c2ccccc2)oc2cc(O)c(O)c(O)c12,rep main protease,,10 µM,87%
COc1cccc2c1C(=O)C(C(C)=O)=CC2=O,rep main protease,,1 µM,94.3%
S=c1[nH]c2ccccc2s1,rep main protease,,20 µM,63.6%
Cc1ccc(NC(=O)c2cc3c(=O)n4cccc(C)c4nc3n2C)cc1Cl,rep main protease,,1 µM,6.4%
O=C(/C=C/c1ccc(O)c(O)c1)O[C@@H]1C[C@](O)(C(=O)O)C[C@@H](O)[C@H]1O,rep main protease,FRET,"10 µM, 10 min",< 25%
O=C(CCc1ccccc1)Nc1ccc2c(c1)C(=O)OC2,rep main protease,,20 µM,-0.804%
O=c1c(O)c(-c2ccc(O)c(O)c2)oc2cc(O)cc(O)c12,rep main protease,FRET,"10 µM, 10 min",> 50%
Cc1cccn2c(=O)c3cc(C(=O)Nc4ccc(N(C)C)cc4)n(C)c3nc12,rep main protease,,1 mM,64%
